ChEMBL document CHEMBL4270565, “Design, synthesis and antimicrobial evaluation of propylene-tethered ciprofloxacin-isatin hybrids” (Eur J Med Chem, 2018)
In brackets after ≈: the same amount, converted by molar mass.

Key:
[1] = tested on: Staphylococcus epidermidis; experiment: Antibacterial activity against methicillin-sensitive Staphylococcus epidermidis ATCC 12228 after 18 to 24 hrs by two-fold serial dilution method; format: functional
Summary of the method: (§1)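 Agar two-fold dilution MIC. Compounds were dissolved in 0.1 N NaOH and water, then serially diluted in melted Mueller-Hinton agar, with top concentrations starting at 128. Plates were inoculated at about 10 cfu and incubated at 35 °C for 18–24 h. MIC was taken as the lowest concentration giving 90% inhibition of growth.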

[2] = tested on: Staphylococcus epidermidis; experiment: Antibacterial activity against methicillin-resistant Staphylococcus epidermidis 13-3 after 18 to 24 hrs by two-fold serial dilution method; format: functional
Summary of the method: (§2)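 Agar two-fold serial dilution in Mueller-Hinton agar. Strains came from the Chinese Center for Disease Control and Prevention. Compounds were dissolved in 0.1 N NaOH and water, then diluted in melted agar to final levels stepping down from 128. Plates were inoculated with bacterial cfu and incubated at 35 C for 18–24 h. MIC is the lowest concentration giving 90% growth inhibition.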

Staphylococcus aureus [3] = experiment: Antibacterial activity against methicillin-sensitive Staphylococcus aureus ATCC 29213 after 18 to 24 hrs by two-fold serial dilution method; format: functional; summary of the method: as §2
Staphylococcus aureus [4] = experiment: Antibacterial activity against methicillin-resistant Staphylococcus aureus ATCC 33591 after 18 to 24 hrs by two-fold serial dilution method; format: functional; summary of the method: as §2
Enterococcus faecalis [5] = experiment: Antibacterial activity against Enterococcus faecalis ATCC 29212 after 18 to 24 hrs by two-fold serial dilution method; format: functional; summary of the method: as §1
Enterococcus faecalis [6] = experiment: Antibacterial activity against Enterococcus faecalis ATCC 51299 after 18 to 24 hrs by two-fold serial dilution method; format: functional; summary of the method: as §1
Enterococcus faecium [7] = experiment: Antibacterial activity against Enterococcus faecium ATCC 700221 after 18 to 24 hrs by two-fold serial dilution method; format: functional; summary of the method: as §1
Enterococcus faecium [8] = experiment: Antibacterial activity against Enterococcus faecium 13-7 after 18 to 24 hrs by two-fold serial dilution method; format: functional; summary of the method: as §1
Escherichia coli [9] = experiment: Antibacterial activity against extended-spectrum beta-lactamase deficient Escherichia coli ATCC 25922 after 18 to 24 hrs by two-fold serial dilution method; format: functional; summary of the method: as §1
Escherichia coli [10] = experiment: Antibacterial activity against extended-spectrum beta-lactamase harboring Escherichia coli ATCC 35218 after 18 to 24 hrs by two-fold serial dilution method; format: functional; summary of the method: as §2
Klebsiella pneumoniae [11] = experiment: Antibacterial activity against extended-spectrum beta-lactamase harboring Klebsiella pneumoniae ATCC 700603 after 18 to 24 hrs by two-fold serial dilution method; format: functional; summary of the method: as §2
Klebsiella pneumoniae [12] = experiment: Antibacterial activity against extended-spectrum beta-lactamase deficient Klebsiella pneumoniae 15-2 after 18 to 24 hrs by two-fold serial dilution method; format: functional; summary of the method: as §1
Pseudomonas aeruginosa = experiment: Antibacterial activity against Pseudomonas aeruginosa ATCC 27853 after 18 to 24 hrs by two-fold serial dilution method; format: functional; summary of the method: as §1
[13] = tested on: Acinetobacter calcoaceticus; experiment: Antibacterial activity against Acinetobacter calcoaceticus ATCC 19606 after 18 to 24 hrs by two-fold serial dilution method; format: functional; summary of the method: as §1
Enterobacter cloacae = experiment: Antibacterial activity against Enterobacter cloacae ATCC 43560 after 18 to 24 hrs by two-fold serial dilution method; format: functional
Klebsiella aerogenes = experiment: Antibacterial activity against Enterobacter aerogenes ATCC 13048 after 18 to 24 hrs by two-fold serial dilution method; format: functional; summary of the method: as §1
Serratia marcescens = experiment: Antibacterial activity against Serratia marcescens ATCC 21074 after 18 to 24 hrs by two-fold serial dilution method; format: functional; summary of the method: as §1
Morganella morganii = experiment: Antibacterial activity against Morganella morganii ATCC 25830 after 18 to 24 hrs by two-fold serial dilution method; format: functional; summary of the method: as §1
Providencia rettgeri = experiment: Antibacterial activity against Providencia rettgeri ATCC 31052 after 18 to 24 hrs by two-fold serial dilution method; format: functional; summary of the method: as §1
Proteus vulgaris = experiment: Antibacterial activity against Proteus vulgaris ATCC 29905 after 18 to 24 hrs by two-fold serial dilution method; format: functional; summary of the method: as §1
Proteus mirabilis = experiment: Antibacterial activity against Proteus mirabilis 13-1 after 18 to 24 hrs by two-fold serial dilution method; format: functional; summary of the method: as §1
[14] = tested on: Stenotrophomonas maltophilia; experiment: Antibacterial activity against Stenotrophomonas maltophilia ATCC 13636 after 18 to 24 hrs by two-fold serial dilution method; format: functional; summary of the method: as §1
Citrobacter freundii = experiment: Antibacterial activity against extended-spectrum beta-lactamase harboring Citrobacter freundii ATCC 43864 after 18 to 24 hrs by two-fold serial dilution method; format: functional; summary of the method: as §2
[15] = tested on: Mycobacterium tuberculosis; experiment: Antimycobacterial activity against Mycobacterium tuberculosis H37Rv after 7 days; format: functional; conditions: 168 h
Summary of the method: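 Rapid direct susceptibility test in 48-well plates. Two-fold dilutions of compound from DMSO stocks were mixed with an equal volume of bacterial suspension. Medium-only wells served as growth controls and water-only wells as no-growth controls. Plates were sealed and held at 37 C in a humid box, and controls were checked at 3 days. MIC (90% growth inhibition) was read visually by high-magnification observation of the cells and re-read at 7 days.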

[16] = Cytotoxicity against African green monkey Vero cells assessed as reduction in cell viability after 72 hrs by MTT assay; format: cell-based; conditions: chlorocebus sabaeus
Summary of the method: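 VERO cells were kept in MEM with Earle's salts and 10% FBS at 37 °C, 5% CO2. They were seeded in 96-well plates and allowed to recover for 24 h. Cells were then exposed to compounds in DMSO over a series from 1000 down to 4 for 72 h. Viability was read by MTT, and CC50 was calculated by Bliss analysis.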

Row | SMILES | MIC90 [1] | MIC90 [2] | MIC90 (Staphylococcus aureus [3]) | MIC90 (Staphylococcus aureus [4]) | MIC90 (Enterococcus faecalis [5]) | MIC90 (Enterococcus faecalis [6]) | MIC90 (Enterococcus faecium [7]) | MIC90 (Enterococcus faecium [8]) | MIC90 (Escherichia coli [9]) | MIC90 (Escherichia coli [10]) | MIC90 (Klebsiella pneumoniae [11]) | MIC90 (Klebsiella pneumoniae [12]) | MIC90 (Pseudomonas aeruginosa) | MIC90 [13] | MIC90 (Enterobacter cloacae) | MIC90 (Klebsiella aerogenes) | MIC90 (Serratia marcescens) | MIC90 (Morganella morganii) | MIC90 (Providencia rettgeri) | MIC90 [15] | further results
1 | CO/N=C1\C(=O)N(CCCN2CCN(c3cc4c(cc3F)c(=O)c(C(=O)O)cn4C3CC3)CC2)c2ccccc21 | 0.125 µg/mL (≈ 0.228 µM) | 2 µg/mL (≈ 3.65 µM) | 0.125 µg/mL (≈ 0.228 µM) | 0.25 µg/mL (≈ 0.457 µM) | 0.5 µg/mL (≈ 0.913 µM) | 1 µg/mL (≈ 1.83 µM) | 8 µg/mL (≈ 14.6 µM) | 32 µg/mL (≈ 58.4 µM) | ≤ 0.03 µg/mL | ≤ 0.03 µg/mL | 0.5 µg/mL (≈ 0.913 µM) | ≤ 0.03 µg/mL | 1 µg/mL (≈ 1.83 µM) | 0.5 µg/mL (≈ 0.913 µM) | ≤ 0.03 µg/mL | ≤ 0.03 µg/mL | 0.06 µg/mL (≈ 0.11 µM) | ≤ 0.03 µg/mL | ≤ 0.03 µg/mL | 0.39 µg/mL (≈ 0.712 µM) | MIC90 (Proteus vulgaris): ≤ 0.03 µg/mL; MIC90 (Proteus mirabilis): ≤ 0.03 µg/mL; MIC90 [14]: 0.06 µg/mL (≈ 0.11 µM); MIC90 (Citrobacter freundii): ≤ 0.03 µg/mL; CC50 at 72 h [16]: 32 µg/mL (≈ 58.4 µM)
2 | CCO/N=C1\C(=O)N(CCCN2CCN(c3cc4c(cc3F)c(=O)c(C(=O)O)cn4C3CC3)CC2)c2ccc(C)cc21 | 0.125 µg/mL (≈ 0.217 µM) | 2 µg/mL (≈ 3.47 µM) | 0.125 µg/mL (≈ 0.217 µM) | 0.125 µg/mL (≈ 0.217 µM) | 0.5 µg/mL (≈ 0.869 µM) | 1 µg/mL (≈ 1.74 µM) | 4 µg/mL (≈ 6.95 µM) | 32 µg/mL (≈ 55.6 µM) | ≤ 0.03 µg/mL | ≤ 0.03 µg/mL | 0.5 µg/mL (≈ 0.869 µM) | ≤ 0.03 µg/mL | 1 µg/mL (≈ 1.74 µM) | 0.5 µg/mL (≈ 0.869 µM) | ≤ 0.03 µg/mL | ≤ 0.03 µg/mL | 0.06 µg/mL (≈ 0.104 µM) | ≤ 0.03 µg/mL | ≤ 0.03 µg/mL | 3.12 µg/mL (≈ 5.42 µM) | MIC90 (Proteus vulgaris): ≤ 0.03 µg/mL; MIC90 (Proteus mirabilis): ≤ 0.03 µg/mL; MIC90 [14]: 0.06 µg/mL (≈ 0.104 µM); MIC90 (Citrobacter freundii): ≤ 0.03 µg/mL; CC50 at 72 h [16]: 128 µg/mL (≈ 222 µM)
3 | NNC(=O)c1ccncc1 [ISONIAZID] | – | – | – | – | – | – | – | – | – | – | – | – | – | – | – | – | – | – | – | 0.05 µg/mL (≈ 0.365 µM) | –
4 | O=C1C(=O)N(CCCOC(=O)c2cn(C3CC3)c3cc(N4CCN(CCCN5C(=O)C(=O)c6ccccc65)CC4)c(F)cc3c2=O)c2ccccc21 | 64 µg/mL (≈ 90.7 µM) | > 128 µg/mL | 128 µg/mL (≈ 181 µM) | > 128 µg/mL | 64 µg/mL (≈ 90.7 µM) | > 128 µg/mL | > 128 µg/mL | > 128 µg/mL | 4 µg/mL (≈ 5.67 µM) | 16 µg/mL (≈ 22.7 µM) | 64 µg/mL (≈ 90.7 µM) | 64 µg/mL (≈ 90.7 µM) | > 128 µg/mL | 128 µg/mL (≈ 181 µM) | 128 µg/mL (≈ 181 µM) | 64 µg/mL (≈ 90.7 µM) | 32 µg/mL (≈ 45.3 µM) | 64 µg/mL (≈ 90.7 µM) | 128 µg/mL (≈ 181 µM) | 12.5 µg/mL (≈ 17.7 µM) | MIC90 (Proteus vulgaris): 64 µg/mL (≈ 90.7 µM); MIC90 (Proteus mirabilis): 64 µg/mL (≈ 90.7 µM); MIC90 [14]: > 128 µg/mL; MIC90 (Citrobacter freundii): 64 µg/mL (≈ 90.7 µM); CC50 at 72 h [16]: 32 µg/mL (≈ 45.3 µM)
5 | C[C@H]1COc2c(N3CCN(C)CC3)c(F)cc3c(=O)c(C(=O)O)cn1c23.C[C@H]1COc2c(N3CCN(C)CC3)c(F)cc3c(=O)c(C(=O)O)cn1c23.O [LEVOFLOXACIN] | 0.125 µg/mL | 4 µg/mL | 0.125 µg/mL | 0.125 µg/mL | 1 µg/mL | 1 µg/mL | 16 µg/mL | 64 µg/mL | ≤ 0.03 µg/mL | ≤ 0.03 µg/mL | 0.5 µg/mL | ≤ 0.03 µg/mL | 2 µg/mL | 0.125 µg/mL | ≤ 0.03 µg/mL | 0.06 µg/mL | 0.125 µg/mL | ≤ 0.03 µg/mL | ≤ 0.03 µg/mL | – | MIC90 (Proteus vulgaris): ≤ 0.03 µg/mL; MIC90 (Proteus mirabilis): ≤ 0.03 µg/mL; MIC90 [14]: 1 µg/mL; MIC90 (Citrobacter freundii): ≤ 0.03 µg/mL
6 | CO[C@H]1/C=C/O[C@@]2(C)Oc3c(C)c(O)c4c(O)c(c(/C=N/N5CCN(C)CC5)c(O)c4c3C2=O)NC(=O)/C(C)=C\C=C\[C@H](C)[C@H](O)[C@@H](C)[C@@H](O)[C@@H](C)[C@H](OC(C)=O)[C@@H]1C [RIFAMPIN] | – | – | – | – | – | – | – | – | – | – | – | – | – | – | – | – | – | – | – | 0.39 µg/mL (≈ 0.474 µM) | –
